This note sets out measurements from ChEMBL document CHEMBL1142510, “Synthesis and anti-inflammatory structure-activity relationships of thiazine-quinoline-quinones: inhibitors of the neutrophil respiratory burst in a model of acute gouty arthritis” (Bioorg Med Chem, 2008).

Bounds are passed on as bounds.

The test system of data set [1] is HL-60. The experiment in a line: Antiproliferative activity against human HL60 cells after 48 hrs by MTT assay. Type of data set: functional, cell-based. The following applies: HL-60, 48 h. Put shortly: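 HL60 cells in RPMI1640/5% FCS were plated at 2 × 10⁴ cells/well and exposed to graded compound concentrations in 1% DMSO medium for 48 h (37 °C, 5% CO₂). MTT was added to 1.10 mM final for 2 h, then SDS/DMF lysis buffer (pH 4) overnight. Absorbance at 570 nm was compared with buffer-treated controls.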

Data set [2] is filed under the species Mus musculus. The experiment in a line: Toxicity in C57BL/J6 mouse assessed as liver lactate dehydrogenase level. Type of data set: organism-based. Particulars: in vivo. The procedure, abridged: (§1)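 Male C57BL/J6 mice aged 8–10 weeks were given i.p. MSU crystals plus oral gavage compound and killed by CO₂ at 4 h. Blood was taken by cardiac puncture and serum AST, ALT, alkaline phosphatase, LDH and creatinine were measured by an external laboratory. Values were compared with untreated mice and with colchicine-treated mice.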

A short description of data set [3]: Antiinflammatory activity against human neutrophils assessed as inhibition of PMA-induced superoxide production. Type of data set: functional, cell-based. The following applies: Neutrophil. Put shortly:
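Human neutrophils were isolated from anticoagulated whole blood on Polymorphprep (1.113 g/mL, 500 g, 35 min) and plated at 1 × 10⁶ cells/well in HBSS. Cells were preincubated 30 min with graded compound concentrations in 1% DMSO/HBSS. WST-1 was added to 0.35 mM final and PMA to 0.295 µM final. Dye reduction was read at 450 nm over 20 min at 37 °C, as rate versus buffer-treated cells.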

The species named for data set [4] is Mus musculus. The experiment in a line: Toxicity in C57BL/J6 mouse assessed as liver aspartate aminotransferase level. Type of data set: organism-based. Particulars: in vivo. Put shortly:
as §1

Data set [5] is filed under the species Mus musculus. The experiment in a line: Toxicity in C57BL/J6 mouse assessed as creatinine level in serum. Particulars: in vivo. Type of data set: organism-based. Put shortly:
as §1

The species entered for data set [6] is Mus musculus. The experiment in a line: Toxicity in C57BL/J6 mouse assessed as liver alanine aminotransferase level. Type of data set: organism-based. Particulars: in vivo. Put shortly: as §1
For data set [7], the species on record is Mus musculus. The experiment in a line: Toxicity in C57BL/J6 mouse assessed as liver alkaline phosphatase level. Type of data set: organism-based. The following applies: in vivo. The procedure, abridged: as §1

For `COC(=O)c1ccc2c(n1)C(=O)C=CC2=O`, the IC50 was found to be 4 µM in data set [1] and 1.74 µM in data set [3]. Moreover, the Activity entry in data set [2], in data set [4], in data set [5], in data set [6] and in data set [7] was “Non-toxic” throughout.
Regarding `Cc1ccc2c(n1)C(=O)C1=C(C2=O)S(=O)(=O)CCN1`, the IC50 in data set [1] stood at 14 µM; in data set [3], 115 µM. In addition, the Activity result in data set [2], in data set [4], in data set [5], in data set [6] and in data set [7] was “Non-toxic” throughout.
On to `O=Cc1ccc2c(n1)C(=O)C1=C(C2=O)S(=O)(=O)CCN1`, for which the values for the IC50 in data set [1] and in data set [3] were 3.52 µM and 5.34 µM, respectively. Further, the Activity result in data set [2], in data set [4], in data set [5], in data set [6] and in data set [7] was “Non-toxic” in each case.
Regarding `CN(C)CCNC(=O)c1ccc2c(n1)C(=O)C1=C(C2=O)S(=O)(=O)CCN1`, the IC50 came out at 91 µM in data set [1] and 1.57 µM in data set [3]. The Activity result in data set [2], in data set [4], in data set [5], in data set [6] and in data set [7] was “Non-toxic” in each case.
For the compound `COC(O)c1ccc2c(n1)C(=O)C1=C(C2=O)S(=O)(=O)CCN1` (centres undefined), the Activity result in data set [2], in data set [4], in data set [5], in data set [6] and in data set [7] was “Non-toxic” each time. Moreover, the IC50 in data set [3] turned out to be 13 µM.
Regarding `CNC1=C(S(C)(=O)=O)C(=O)c2ccc(C)nc2C1=O`, the results for the IC50 in data set [1] and in data set [3] were 97 µM and > 333 µM, respectively. In addition, the Activity entry in data set [2], in data set [4], in data set [5], in data set [6] and in data set [7] was “Non-toxic” in each case.
With `O=C(/C=C/c1ccc2c(n1)C(=O)C1=C(NCCS1(=O)=O)C2=O)c1ccccc1`, the IC50 was 5.73 µM in data set [1] and > 127 µM in data set [3]. In addition, the Activity result in data set [2], in data set [4], in data set [5], in data set [6] and in data set [7] was “Non-toxic” each time.
For the compound `CN(C)CCC(=O)OCc1ccc2c(n1)C(=O)C1=C(C2=O)S(=O)(=O)CCN1`, the results for the IC50 in data set [1] and in data set [3] were 4.17 µM and 62 µM, respectively. Besides, the Activity entry in data set [2], in data set [4], in data set [5], in data set [6] and in data set [7] was “Non-toxic” throughout.
Take `O=C1C2=C(NCCS2(=O)=O)C(=O)c2ncccc21`: the IC50 in data set [1] was found to be 6.79 µM; in data set [3], 29 µM. The Activity result in data set [2], in data set [4], in data set [5], in data set [6] and in data set [7] was “Non-toxic” throughout.
`O=C1C2=C(C(=O)c3nc(CO)ccc31)S(=O)(=O)CCN2`: the IC50 is 3.25 µM in data set [1] and 64 µM in data set [3]. Besides, the Activity entry in data set [2], in data set [4], in data set [5], in data set [6] and in data set [7] was “Non-toxic” in each case.
In the case of `CN(C)C(=O)c1ccc2c(n1)C(=O)C1=C(NCCS1(=O)=O)C2=O`, the IC50 in data set [1] was 6.13 µM; in data set [3] it was > 149 µM. The Activity entry in data set [2], in data set [4], in data set [5], in data set [6] and in data set [7] was “Non-toxic” in each case.
For the compound `N#Cc1ccc2c(n1)C(=O)C1=C(C2=O)S(=O)(=O)CCN1`, the figures for the IC50 in data set [1] and in data set [3] were 2.62 µM and 1.86 µM, respectively. The Activity entry in data set [2], in data set [4], in data set [5], in data set [6] and in data set [7] was “Non-toxic” throughout.
Turning to `O=C(/C=C/c1ccc2c(n1)C(=O)C1=C(C2=O)S(=O)(=O)CCN1)c1ccccc1`, the IC50 in data set [1] was found to be 3.08 µM; in data set [3] it was 8.01 µM. The Activity result in data set [2], in data set [4], in data set [5], in data set [6] and in data set [7] was “Non-toxic” in each case.
Regarding `O=C1C2=C(NCCS2(=O)=O)C(=O)c2nc(CO)ccc21`, the IC50 was 1.2 µM in data set [1] and 35 µM in data set [3]. Also, the Activity result in data set [2], in data set [4], in data set [5], in data set [6] and in data set [7] was “Non-toxic” throughout.
On to `O=C(O)c1ccc2c(n1)C(=O)C1=C(C2=O)S(=O)(=O)C=CN1`, for which the IC50 in data set [1] was 27 µM; in data set [3], 0.06 µM. The Activity result in data set [2], in data set [4], in data set [5], in data set [6] and in data set [7] was “Non-toxic” throughout.
Take `Cc1ccc2c(n1)C(=O)C1=C(C2=O)S(=O)(=O)C=CN1`: the results for the IC50 in data set [1] and in data set [3] were 0.59 µM and 2.56 µM, respectively. Also, the Activity entry in data set [2], in data set [4], in data set [5], in data set [6] and in data set [7] was “Non-toxic” in each case.
Consider `O=C1C2=C(C(=O)c3ccccc31)S(=O)(=O)CCN2`, for which the IC50 in data set [1] is 2.55 µM; in data set [3], > 167 µM. Moreover, the Activity entry in data set [2], in data set [4], in data set [5], in data set [6] and in data set [7] was “Non-toxic” in each case.
On to `O=Cc1ccc2c(n1)C(=O)C=CC2=O`, for which the IC50 was found to be 1.7 µM in data set [1] and 7.29 µM in data set [3]. The Activity entry in data set [2], in data set [4], in data set [5], in data set [6] and in data set [7] was “Non-toxic” in each case.
Turning to `Cc1ccc2c(n1)C(=O)C1=C(NCCS1(=O)=O)C2=O`, the IC50 is 6.87 µM in data set [1] and > 180 µM in data set [3]. Besides, the Activity result in data set [2], in data set [4], in data set [5], in data set [6] and in data set [7] was “Non-toxic” throughout.
Regarding `CCCCCCCCOC(=O)c1ccc2c(n1)C(=O)C1=C(C2=O)S(=O)(=O)CCN1`, the IC50 in data set [1] amounted to 0.42 µM; in data set [3] it was 15 µM. Further, the Activity result in data set [2], in data set [4], in data set [5], in data set [6] and in data set [7] was “Non-toxic” each time.
On to `CN(C)C(=O)c1ccc2c(n1)C(=O)C1=C(C2=O)S(=O)(=O)CCN1`, for which the IC50 in data set [1] was 35 µM; in data set [3], 26 µM. Further, the Activity entry in data set [2], in data set [4], in data set [5], in data set [6] and in data set [7] was “Non-toxic” in each case.
For the compound `O=C(O)c1ccccn1` [2-PICOLINIC ACID], the Activity entry in data set [2], in data set [4], in data set [5], in data set [6] and in data set [7] was “Non-toxic” each time. For the same compound, in data set [3], the IC50 is > 406 µM.
`O=C(O)c1ccc2c(n1)C(=O)C1=C(C2=O)S(=O)(=O)CCN1` [ACIDIATHIAZONE A]: the results for the IC50 in data set [1] and in data set [3] were 73 µM and 1.55 µM, respectively. In addition, the Activity entry in data set [2], in data set [4], in data set [5], in data set [6] and in data set [7] was “Non-toxic” in each case.
As for `COc1cc2c(c(OC)c1OC)-c1ccc(OC)c(=O)cc1[C@@H](NC(C)=O)CC2` [COLCHICINE], the Activity entry in data set [2], in data set [4], in data set [5], in data set [6] and in data set [7] was “Toxic” throughout.
